Laboratory results as given in article PMC11359639 (ACS Omega, 2024).
Entries after “also recorded” stand apart in the source; their conditions may differ. Values belong to the molecule of their own block, whether it stands above or below them.

Experiments:
TNF-α [1] = test: TNF-α level in supernatant of LPS-induced RAW264.7 cells; assay type: cell-based; settings: RAW264.7 cells supernatant, LPS 1 μg/mL, 1 μM, 48 h
Outline: (§1)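 RAW264.7 cells were allowed to attach, then the medium was replaced with 1 μg/mL LPS plus test compound at final concentrations of 1, 10 and 100 μM, with DMSO used for solubilisation where needed. […] After 48 h culture, the supernatant was assayed for IL-1β, IL-6 and TNF-α. Values are means of three independent experiments, mean ± SD, compared by one-way ANOVA.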

IL-6 [2] = test: IL-6 level in supernatant of LPS-induced RAW264.7 cells; assay type: cell-based; settings: RAW264.7 cells supernatant, LPS 1 μg/mL, 1 μM, 48 h
Outline: as §1

IL-1β = IL-1β level in supernatant of LPS-induced RAW264.7 cells; assay type: cell-based; settings: RAW264.7 cells supernatant, LPS 1 μg/mL, 1 μM, 48 h
Outline: as §1

IL-6 [3] = test: Rat CIA model, serum IL-6 concentration; assay type: in vivo; settings: CIA rats, 50 and 100 (mg/kg)/day oral, compared with model group
[4] = tested on: CIA (collagen-induced arthritis) model; test: Rat CIA; assay type: in vivo; settings: for paw volume of rats: CIA rats, 15 days
TNF-α [5] = test: Rat CIA model, serum TNF-α concentration; assay type: in vivo; settings: CIA rats, 50 and 100 (mg/kg)/day oral, compared with model group
TNF-α [6] = test: TNF-α mRNA expression in RAW264.7 cells by RT-PCR; assay type: cell-based; settings: LPS-induced RAW264.7 cells, 1 μM, 24 h, vs model group
TNF-α [7] = test: TNF-α protein expression in RAW264.7 cells by immunofluorescence; assay type: cell-based; settings: LPS-induced RAW264.7 cells, 1 μM, 24 h, vs model group
Outline: (§2)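 They were PBS-washed, fixed in 4% fixative for 45 min, permeabilised with 0.25% Triton for 15 min and blocked with 5% BSA for 10 min. Staining used rabbit anti-mouse TLR4 or TNF-α (1:100, 4 °C overnight), FITC anti-rabbit (1:400, 37 °C, 30 min) and DAPI. Mean cell fluorescence was read by confocal microscopy.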

NF-κB [8] = test: NF-κB protein expression in RAW264.7 cells by Western blot; assay type: cell-based; settings: LPS-induced RAW264.7 cells, 1 μM, 24 h, vs model group
[9] = Pharmacokinetics in Sprague-Dawley rats; assay type: in vivo, rat; settings: for maximum concentration: SD rats; for half-life: male, Sprague-Dawley, rat, plasma
Outline: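 Male SD rats (6–8 weeks) received test compound in 10% DMSO + 10% Solutol HS15 + 80% (20% HP-β-CD saline), either 20 mg/kg via foot dorsal vein or 100 mg/kg by oral gavage. Samples were kept on wet ice and spun at 2000g for 5 min at 4 °C within 15 min. Plasma was analysed by LC-MS/MS.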

NF-κB [10] = test: NF-κB protein expression in RAW264.7 cells by immunofluorescence; assay type: cell-based; settings: LPS-induced RAW264.7 cells, 1 μM, 24 h, vs model group
TLR4 [11] = test: TLR4 protein expression in RAW264.7 cells by Western blot; assay type: cell-based; settings: LPS-induced RAW264.7 cells, 1 μM, 24 h, vs model group
Outline: (§3)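 Lysis was in RIPA containing 1% PMSF on ice for 3–4 h, followed by centrifugation at 12000 rpm for 15 min. Supernatants were stored at −80 °C, and TLR4 and TNF-α protein were detected by Western blot.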

TNF-α [12] = test: TNF-α protein expression in RAW264.7 cells by Western blot; assay type: cell-based; settings: LPS-induced RAW264.7 cells, 1 μM, 24 h, vs model group
Outline: as §3

TLR4 [13] = test: TLR4 protein expression in RAW264.7 cells by immunofluorescence; assay type: cell-based; settings: LPS-induced RAW264.7 cells, 1 μM, 24 h, vs model group
Outline: as §2

NF-κB [14] = test: NF-κB mRNA expression in RAW264.7 cells by RT-PCR; assay type: cell-based; settings: LPS-induced RAW264.7 cells, 1 μM, 24 h, vs model group
TLR4 [15] = test: TLR4 mRNA expression in RAW264.7 cells by RT-PCR; assay type: cell-based; settings: LPS-induced RAW264.7 cells, 1 μM, 24 h, vs model group

Structure (SMILES): CC(=O)CC(=O)C1CCCC1=O (stereo not drawn) [Compound 3a, 1-(2-Oxocyclopentyl)butane-1,3-dione]
Inflammatory factor TNF-α (TNF-α [1]): 520.6 ± 54.6 pg/L
Inflammatory factor IL-6 (IL-6 [2]): 196.2 ± 14.3 pg/L
Inflammatory factor IL-1β (IL-1β): 512.0 ± 85.0 pg/L

Structure (SMILES): COC(=O)C1CCC(C(=O)CC(C)=O)C1=O (stereo not drawn) [Compound 3g, Methyl 2-oxo-3-(3-oxobutanoyl)cyclopentane-1-carboxylate]
Inflammatory factor TNF-α (TNF-α [1]): 339.8 ± 49.2 pg/L
Inflammatory factor IL-6 (IL-6 [2]): 170.3 ± 25.3 pg/L
Inflammatory factor IL-1β (IL-1β): 408.2 ± 69.1 pg/L

Structure (SMILES): CCOC(=O)C1CCC(C(=O)CC(C)=O)C1=O (stereo not drawn) [Compound 3h, Ethyl 2-oxo-3-(3-oxobutanoyl)cyclopentane-1-carboxylate]
Inflammatory factor TNF-α (TNF-α [1]): 524.7 ± 48.5 pg/L
Inflammatory factor IL-6 (IL-6 [2]): 197.4 ± 21.3 pg/L
Inflammatory factor IL-1β (IL-1β): 506.0 ± 65.1 pg/L

Structure (SMILES): CC(=O)CC(=O)C1CCC(C(C)=O)C1=O (stereo not drawn) [Compound 3i, 1-(3-Acetyl-2-oxocyclopentyl)butane-1,3-dione]
Inflammatory factor TNF-α (TNF-α [1]): 424.5 ± 87.6 pg/L
Inflammatory factor IL-6 (IL-6 [2]): 205.2 ± 25.9 pg/L
Inflammatory factor IL-1β (IL-1β): 558.4 ± 66.9 pg/L

Structure (SMILES): CCCCCC1C(=O)C(C(=O)CC(C)=O)CC1CC(=O)OC (stereo not drawn) [Compound 3j, Methyl 2-(3-oxo-4-(3-oxobutanoyl)-2-pentylcyclopentyl)acetate]
Inflammatory factor TNF-α (TNF-α [1]): 400.6 ± 60.2 pg/L
Inflammatory factor IL-6 (IL-6 [2]): 163.8 ± 25.9 pg/L
Inflammatory factor IL-1β (IL-1β): 488.8 ± 66.1 pg/L

maximum concentration ([9]; intravenous dose 20 mg/kg): 1603 ng/mL
maximum concentration ([9]; oral dose 100 mg/kg): 2014 ng/mL
half-life ([9]; iv, 20 mg/kg): 30 to 60 min
half-life ([9]; po, 100 mg/kg): 30 to 60 min
Structure (SMILES): CC(=O)CC(=O)C1CC(C)C(=O)C1=O (stereo not drawn) [Compound 3k, 3-Methyl-5-(3-oxobutanoyl) cyclopentane-1,2-dione]
serum IL-6 concentration (IL-6 [3]): decreased significantly and reached the normal level
paw volume of rats ([4]; high dose 100 (mg/kg)/day oral): basically unchanged
paw volume of rats ([4]; low dose 50 (mg/kg)/day oral): basically unchanged
effect in collagen-induced arthritis model compared with methotrexate ([4]; administered orally): effects similar to those of methotrexate; also recorded: effect similar to that of the positive control group methotrexate
serum TNF-α concentration (TNF-α [5]): decreased significantly and reached the normal level
expression of TNF-α gene (RT-PCR) (TNF-α [6]): significant down-regulated
expression of TNF-α protein (immunofluorescence) (TNF-α [7]): significantly down-regulated
expression of NF-κB protein (Western blot) (NF-κB [8]): significantly down-regulated
expression of NF-κB protein (immunofluorescence) (NF-κB [10]): significantly down-regulated
Inflammatory factor TNF-α (TNF-α [1]): 217.8 ± 20.3 pg/L
Inflammatory factor IL-6 (IL-6 [2]): 96.6 ± 9.8 pg/L
expression of TLR4 protein (Western blot) (TLR4 [11]): significantly down-regulated
expression of TNF-α protein (Western blot) (TNF-α [12]): significantly down-regulated
Inflammatory factor IL-1β (IL-1β): 278.6 ± 58.1 pg/L
expression of TLR4 protein (immunofluorescence) (TLR4 [13]): significantly down-regulated
expression of NF-κB gene (RT-PCR) (NF-κB [14]): significant down-regulated
expression of TLR4 gene (RT-PCR) (TLR4 [15]): significant down-regulated

Structure (SMILES): CN(Cc1cnc2nc(N)nc(N)c2n1)c1ccc(C(=O)N[C@@H](CCC(=O)O)C(=O)O)cc1 [methotrexate, reference compound]
expression of TNF-α gene (RT-PCR) (TNF-α [6]): significantly down-regulated
expression of TNF-α protein (immunofluorescence) (TNF-α [7]): significantly down-regulated
Inflammatory factor TNF-α (TNF-α [1]): 236.8 ± 18.7 pg/L
Inflammatory factor IL-6 (IL-6 [2]): 114.1 ± 2.8 pg/L
expression of TLR4 protein (Western blot) (TLR4 [11]): significantly down-regulated
expression of TNF-α protein (Western blot) (TNF-α [12]): significantly down-regulated
Inflammatory factor IL-1β (IL-1β): 337.6 ± 47.8 pg/L
expression of TLR4 protein (immunofluorescence) (TLR4 [13]): significantly down-regulated
expression of TLR4 gene (RT-PCR) (TLR4 [15]): significantly down-regulated
